In ChEMBL document CHEMBL4354813, “Design, Synthesis, and Pharmacological Evaluation of Potent Positive Allosteric Modulators of the Glucagon-like Peptide-1 Receptor (GLP-1R)” (J Med Chem, 2020):
Active and inactive are the calls of the source. The rule behind the calls is not given here.

Legend:
[1] = Drug recovery in iv dosed rat bile assessed as metabolically unchanged compound level in rat fistula study; format: ADME, organism-based; conditions: read-out: Drug recovery
OATP1B1 = target: T1, OATP1B1 (Homo sapiens, UniProt Q9Y6L6); assay: Substrate activity at human OATP1B1 expressed in HEK293 cells assessed as increase in compound uptake at 1 uM incubated up to 15 mins LC-MS/MS analysis relative to control relative to control; format: ADME, cell-based; conditions: HEK293 cells expressing human OATP1B1, read-out: FC
T1 sequence (Q9Y6L6 whole entry): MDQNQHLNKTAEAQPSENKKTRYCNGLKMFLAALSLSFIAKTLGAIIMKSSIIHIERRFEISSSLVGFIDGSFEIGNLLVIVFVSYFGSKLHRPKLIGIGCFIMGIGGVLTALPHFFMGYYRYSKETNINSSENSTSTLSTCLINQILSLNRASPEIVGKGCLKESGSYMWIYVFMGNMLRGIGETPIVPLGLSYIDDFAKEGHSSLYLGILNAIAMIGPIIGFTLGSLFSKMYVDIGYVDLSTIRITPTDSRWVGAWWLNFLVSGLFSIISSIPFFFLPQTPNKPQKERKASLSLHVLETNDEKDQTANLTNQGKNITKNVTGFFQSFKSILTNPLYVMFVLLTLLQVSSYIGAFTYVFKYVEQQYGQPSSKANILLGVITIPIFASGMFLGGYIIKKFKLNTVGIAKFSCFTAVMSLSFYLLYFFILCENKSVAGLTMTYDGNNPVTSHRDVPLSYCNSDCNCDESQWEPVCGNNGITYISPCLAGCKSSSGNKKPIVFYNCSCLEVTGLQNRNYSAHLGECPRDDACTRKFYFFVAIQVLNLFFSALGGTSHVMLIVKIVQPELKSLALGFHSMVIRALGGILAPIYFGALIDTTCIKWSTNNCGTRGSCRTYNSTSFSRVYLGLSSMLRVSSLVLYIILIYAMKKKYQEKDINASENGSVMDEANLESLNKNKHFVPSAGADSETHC
Outline: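 HEK-TR cells overexpressing hOATP1B1 or hOATP1B3, run in parallel with control HEK-TR cells, seeded at 1 x 10⁵ cells/well one day before. Time-dependent uptake of 1 μM compound in HBSS at 37 °C, quadruplicates. Uptake stopped with ice-cold buffer, cells washed, lysed and quantified by LC-MS/MS. Uptake ratio calculated against the control cells.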

Mus musculus = assay: Suppression of blood glucose concentration in ob/ob C57Bl/6J mouse model of T2DM at 30 mg/kg, po dosed 1 hrs before test and treated with 60 mg/kg, po OATP/MRP2 inhibitor rifampicin 2.5 hrs prior to oral glucose-tolerance test; format: functional, organism-based
Outline: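 Male ob/ob mice aged 10–11 weeks, n=7, randomised on blood glucose and fasted overnight. Rifampicin 60 mg/kg p.o. 2.5 h before the oGTT, compound 30 mg/kg p.o. 1 h before, GLP1(9-36)NH2 i.p. 15 min before, each given as indicated. Glucose 2 g/kg orally. Tail-vein glucose by glucometer at 0, 15, 30, 60 and 90 min.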

[2] = Oral bioavailability in C57Bl6 mouse at 10 mg/kg administered as single dose measured up to 24 hrs ESI-LC/MS-MS analysis; format: ADME, organism-based; conditions: in vivo
Outline: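 Single dose of compound: 3 mg/kg i.v. in solution (75% water : 25% of 75% Glycoferol/25% Cremophor) or 10 mg/kg p.o. as wet-milled suspension (0.6% methylcellulose, 0.5% Tween 80 in water); male Wistar rats n=3 per route, female C57Bl6 mice n=24 per route. Plasma sampled 0.25–24 h (p.o.), 0.083–24 h (i.v.); heparinized plasma, acetonitrile precipitation, ESI-LC/MS-MS (LOQ 1 ng/mL rat, 5 ng/mL mouse); noncompartmental analysis, linear trapezoidal.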

[3] = Volume of distribution at steady state in Wistar rat at 3 mg/kg, iv administered as single dose measured up to 24 hrs ESI-LC/MS-MS analysis; conditions: in vivo

dose excreted [1]: 74%
uptake ratio at 0.25 h, 1 µM (OATP1B1): 6 to 22
bioavailability [2]: 7.2%
Vdss [3]: 2.29 L/kg
Compound: CC(C)(C)OC(=O)n1c2c(c3ccccc31)C[C@H]1C(=O)N3C[C@@H](CC(=O)O)C[C@H]3[C@@H]2N1C(=O)CC1CCC(F)(F)CC1
Activity (Mus musculus): inactive
